Published values from different studies.
Protocols differ between the studies behind these lines.
Target: NUAK family SNF1-like kinase 1 (NUAK1, Homo sapiens, UniProt O60285)

Cc1nn(CC(F)(F)F)cc1Nc1ncc(Br)c(NCCc2cnc[nH]2)n1 — remaining activity (enzyme activity, inhibitor, radiometric; 1 µM): 13%
C=CC(=O)Nc1cc(Nc2nccc(Nc3cc(Cl)c(F)cc3C(C)(C)O)n2)c(OC)cc1N1CC[C@@H](N(C)C)C1 — inhibition (enzyme activity, inhibitor; 1 µM): 17%
NS(=O)(=O)c1cc(NC(=O)C2(c3ccccc3Cl)CC2)ccc1Oc1cccc(Cl)c1 — remaining binding (cell-free assay, competition with immobilised ligand; 1 µM): 95%
Cc1cc(NC(=O)c2cccc3cc(-c4cccc5[nH]nc(N)c45)ccc23)ccc1F — activity vs control (enzyme activity, inhibitor; 0.1 µM): 100%
CN(C(=O)c1ccccc1)c1cc(N(C)c2ccc3c(c2)CCc2ccc(C(=O)NCCN4CCOCC4)cc2C3=O)ccc1F — remaining binding (cell-free assay, competition with immobilised ligand; 1 µM): 100%
Cc1ccc(NC(=O)c2ccc(C)c(C(F)(F)F)c2)cc1C#Cc1nn(C2CCC(O)CC2)c2ncnc(N)c12 (stereo not shown) — remaining signal (cell-free assay; 10 µM): 108%
COc1cc2c(Nc3ccc(Br)cc3F)ncnc2cc1OCC1CCN(C)CC1 — remaining signal (cell-free assay; 0.5 µM): 92.7%
O=C1NC(c2ccccn2)Sc2ccccc21 (stereo not shown) — remaining binding (cell-free assay, competition with immobilised ligand; 1 µM): 95%
COc1cc(/C=C/C(=O)CC(=O)/C=C/c2ccc(O)c(OC)c2)ccc1O — activity vs control (enzyme activity, inhibitor; 1 µM): 55%
CN1CCc2cc(Nc3ncc(C4CC4)c(NCCCNC(=O)C4CCC4)n3)ccc2C1 — remaining activity (enzyme activity, inhibitor, radiometric; 1 µM): 6%
CN([C@@H]1CCc2c(CC(=O)O)c3ccccc3n2C1)S(=O)(=O)c1ccc(F)cc1 — remaining binding (cell-free assay, competition with immobilised ligand; 1 µM): 100%
Cc1nn(CC(F)(F)F)cc1Nc1ncc(C2CC2)c(NCCc2c[nH]cn2)n1 — remaining activity (enzyme activity, inhibitor, radiometric; 1 µM): 73%
CNC(=O)Nc1ccc2c(c1)CC[C@@]21OC(=O)N(CC(=O)N(Cc2ccc(F)cc2)[C@@H](C)C(F)(F)F)C1=O — remaining binding (cell-free assay, competition with immobilised ligand; 1 µM): 94%
Brc1cnc(Nc2cccc(CN3CCOCC3)c2)nc1NCCc1c[nH]cn1 — remaining activity (enzyme activity, inhibitor, radiometric; 1 µM): 1%
O=C(Nc1cnn(-c2csc(C(=O)NC3COC3)c2)c1)Nc1c(F)cccc1Cl — remaining activity (enzyme activity, inhibitor; 5 µM): 95.2%
O=C(NCCCNc1ccnc(Nc2cccc(NC(=O)N3CCCC3)c2)n1)C1CCC1 — remaining activity (enzyme activity, inhibitor, radiometric; 1 µM): 87%
CNC(=O)c1cc(Oc2ccc(NC(=O)Nc3ccc(Cl)c(C(F)(F)F)c3)cc2)ccn1 — inhibition (enzyme activity, inhibitor; 0.3 µM): -3%
O=C1NC(=O)c2cc(Nc3ccc(F)cc3)c(Nc3ccc(F)cc3)cc21 — remaining signal (cell-free assay; 0.5 µM): 94%
CN(C)C1CCN(CC#Cc2nn(C3CCCC3)c3nc(NCc4ccccc4)ncc23)C1 (stereo not shown) — inhibition (enzyme activity, inhibitor, FRET; 10 µM): 48%
C#Cc1cccc(Nc2ncnc3cc(OCCOC)c(OCCOC)cc23)c1 — remaining signal (cell-free assay; 0.5 µM): 98%
Cc1nn(CC(F)(F)F)cc1Nc1nccc(NCc2ccc(S(N)(=O)=O)cc2)n1 — remaining activity (enzyme activity, inhibitor, radiometric; 1 µM): 94%
Nc1ncnc2occ(-c3ccc(NC(=O)Nc4cc(C(F)(F)F)ccc4F)cc3)c12 — remaining signal (cell-free assay, inhibitor; 20 µM): 70%
c1ccc(N2CCN(Cc3nc4ccccc4[nH]3)CC2)nc1 — remaining binding (binding, competition with immobilised ligand; 1 µM): 89%
Cc1nn(CC(F)(F)F)cc1Nc1ncc(Br)c(NCc2ccc(S(N)(=O)=O)cc2)n1 — remaining activity (enzyme activity, inhibitor, radiometric; 1 µM): 58%
COc1cc(-c2cn(C3CCc4c(F)cccc4N(CC(F)(F)F)C3=O)nn2)ccc1-n1cnc(C)c1 (stereo not shown) — remaining binding (cell-free assay, competition with immobilised ligand; 1 µM): 100%
Cc1ccc(Nc2nccc(N(C)c3ccc4c(C)n(C)nc4c3)n2)cc1S(N)(=O)=O — inhibition (enzyme activity, inhibitor; 10 µM): 76%
N#Cc1ccc(Nc2ccc3[nH]c(=O)[nH]c3c2)c(Cl)c1 — remaining binding (cell-free assay, competition with immobilised ligand; 1 µM): 100%
c1cc(CN2CCOCC2)cc(Nc2nccc(NCCc3cnc[nH]3)n2)c1 — remaining activity (enzyme activity, inhibitor, radiometric; 1 µM): 14%
